From ChEMBL document CHEMBL1157379, “Transcriptional response of Candida parapsilosis following exposure to farnesol” (2007)
Active and inactive are the calls of the source. No cut-off for these calls is given here.

What was measured:
Candida parapsilosis [1] = assay: Decrease in ERG1 gene expression in Candida parapsilosis CLIB214 at 50 uM after 2 hrs by microarray based transcriptional profiling relative to control; format: functional
Summary of the method: (§1)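 Strain CLIB214 grown overnight in YPD at 30°C, diluted to A600 0.2 in fresh YPD at 30°C. After 4 h (A600 0.8), farnesol (40 mM methanol stock) added to 50 μM final, or an equal methanol volume as control; cells harvested 2 h later. RNA was accepted only with a 28S/18S ratio of 1.6–2.2. Cy3/Cy5-dCTP-labelled cDNA was made from 25 μg total RNA. Hybridisation was to duplicate-spotted 68-mer oligo arrays (3,849 genes) at 42°C for about 16 h. Six individual comparisons.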

Candida parapsilosis [2] = assay: Decrease in CGD gene ortholog accession number orf19.672 expression in Candida parapsilosis CLIB214 at 50 uM after 2 hrs by microarray based transcriptional profiling relative to control; format: functional; summary of the method: as §1
Candida parapsilosis [3] = assay: Antifungal activity against Candida parapsilosis CLIB214 assessed as growth inhibition at 100 uM added 4 hrs after […] growth; format: functional, organism-based
Summary of the method: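 C. parapsilosis CLIB214 grown overnight in YPD at 30°C, diluted to A600 0.2 in fresh YPD, grown 4 h (A600 0.8), then farnesol added at final 10, 20, 50 or 100 μM from a 40 mM methanol stock. Methanol-only controls. Growth followed by A600 or by cell counting with a particle counter.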

Candida parapsilosis [4] = assay: Decrease in CGD gene ortholog accession number orf19.5877 expression in Candida parapsilosis CLIB214 at 50 uM after 2 hrs by microarray based transcriptional profiling relative to control; format: functional
Summary of the method: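 Cells in YPD at 30°C treated with 50 μM farnesol at 4 h, with a methanol control. RNA harvested 2 h later and kept only if 28S/18S ratio was 1.6–2.2 with no degradation. 25 μg total RNA oligo-dT primed and labeled with Cy3/Cy5-dCTP. Labeled cDNA hybridized about 16 h at 42°C to duplicate-spotted 68-mer oligo arrays. Six individual comparisons analyzed statistically.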

Candida parapsilosis [5] = assay: Decrease in CGD gene ortholog accession number orf19.7325 expression in Candida parapsilosis CLIB214 at 50 uM after 2 hrs by microarray based transcriptional profiling relative to control; format: functional; summary of the method: as §1
Candida parapsilosis [6] = assay: Decrease in GenBank accession number XP_457879.1 expression in Candida parapsilosis CLIB214 at 50 uM after 2 hrs by microarray based transcriptional profiling relative to control; format: functional; summary of the method: as §1
Candida parapsilosis [7] = assay: Increase in CGD gene ortholog accession number orf19.1368 expression in Candida parapsilosis CLIB214 at 50 uM after 2 hrs by microarray based transcriptional profiling relative to control; format: functional; summary of the method: as §1

## CC(C)=CCC/C(C)=C/CC/C(C)=C/CO [FARNESOL]
Candida parapsilosis [1]
  fold change (FC): 2.24
Candida parapsilosis [2]
  fold change (FC): 1.77
Candida parapsilosis [3]
  Activity: Active
Candida parapsilosis [4]
  fold change (FC): 3.22
Candida parapsilosis [5]
  fold change (FC): 1.67
Candida parapsilosis [6]
  fold change (FC): 1.71
Candida parapsilosis [7]
  fold change (FC): 1.59
